Bioassay records from PubChem BioAssay.
An excerpt weighted towards active compounds, which were near 1.9% of everything screened.
NPY Y1 blocker: blocks the human neuropeptide Y Y1 receptor; HEK293-CNG Y1 cells, membrane potential fluorescence; NPY at EC95, then isoproterenol; inhibition, % at 3.6 µM; 1% of 200,000 active;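 active = inhibition above the campaign mean inhibition of all tested compounds plus 3 SD, cut at about 20% in these data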;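 also: 0% = DMSO wells given NPY plus isoproterenol and 100% = isoproterenol alone without NPY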
Target sequence (P25929 whole entry, looked up): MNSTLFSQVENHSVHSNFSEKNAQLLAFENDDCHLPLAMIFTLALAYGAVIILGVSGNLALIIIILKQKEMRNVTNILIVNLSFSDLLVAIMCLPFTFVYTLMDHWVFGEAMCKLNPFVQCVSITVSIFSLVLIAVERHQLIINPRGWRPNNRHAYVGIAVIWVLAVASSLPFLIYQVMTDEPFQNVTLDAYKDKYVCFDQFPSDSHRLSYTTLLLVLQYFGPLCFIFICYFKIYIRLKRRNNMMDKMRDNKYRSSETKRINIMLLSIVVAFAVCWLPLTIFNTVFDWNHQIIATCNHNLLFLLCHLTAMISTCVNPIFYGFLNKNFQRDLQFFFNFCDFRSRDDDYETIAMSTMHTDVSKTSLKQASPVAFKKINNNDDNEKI
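Test system – HEK293 Y1/CNG channel cell line · Also added – NPY agonist 25 nM, then isoproterenol 1 µM plus Ro 20-1724 25 µM · Compound dosing – one concentration, 3.6 µM, in 0.4% DMSO · Schedule – compound incubation 1 h at room temperature, readout 45 min post-stimulation · Technique – fluorescence, membrane potential probe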
NPY1 pot ag: potentiators or agonists of human neuropeptide Y receptor Y1. NPY-Y1 expressing cells, potentiator/agonist activation. activation, % at 3.6 µM. 0.37% of 220,000 active; in the data active = activation above about 33%, passing the limit was not always enough;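 also: cells stimulated with NPY at EC10 then isoproterenol at EC100; 0% = low agonist plus stimulus and 100% = saturating agonist plus stimulus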
NPY2 pot ag: potentiators or agonists of human neuropeptide Y receptor Y2. P49146. cells expressing NPY-Y2, potentiator/agonist read-out. activation, % at 3.6 µM. 0.45% of 220,000 active; in the data active = activation above about 27%;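 also: cells stimulated with NPY near EC25 plus isoproterenol at EC100; 0% = vehicle plus submaximal agonist and 100% = vehicle plus saturating agonist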
NPY-Y2 antag: NPY-Y2 (human) receptor antagonism. NPY-Y2 expressing cells, antagonist mode. inhibition, % at 2.7 µM. 0.99% of 140,000 active. P49146; in the data active = inhibition above about 17%;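 also: 0% = vehicle with agonist challenge and 100% = reference antagonist with challenge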
Numbers without * were called inactive; x = not tested or not shown.

SMILES	NPY Y1 blocker	NPY1 pot ag	NPY2 pot ag	NPY-Y2 antag
COC(=O)CNC(c1ccccc1)c1cc(C)ccc1NC(=O)c1cccc(Cl)c1 (centres undefined)	28*	-27	-6	17*
CCC(SC1=NCCS1)C(=O)Nc1ccc(S(N)(=O)=O)cc1 (centres undefined)	1	-14	3	-2
N=c1n(Cc2ccccc2)c2ccccc2n1CC(O)COc1ccccc1 (centres undefined)	41*	-29	-33	43*
COc1ccc(NC(=O)/C(C#N)=C/c2ncc([N+](=O)[O-])n2C)c(OC)c1	x	11	3	x
Cc1ccccc1NC(=O)C1CCCN1S(=O)(=O)c1cccc2cccnc12 (centres undefined)	5	9	4	2
Cc1ccc(Nc2c(-c3ccc(N4CCOCC4)cc3)nc3ncccn23)c(C)c1	-10	58*	67*	-5
CN1CCN(c2nc(-c3ccccc3)c3cc(Cl)ccc3n2)CC1	12	-50	-33	14
CC1(C)Cc2cccc(OCC(O)CNCc3ccccn3)c2O1 (centres undefined)	-6	80*	66*	5
O=C1N(Cc2cccnc2)C[C@@H]2C[C@@H](c3cccc(Oc4ccccc4)c3)N3CCC[C@@]123	x	20	5	x
O=C(NCc1cccnc1)/C(=C\c1ccc(-c2ccc(Br)cc2)o1)S(=O)(=O)c1ccccc1	12	-57	-24	7
CO/N=C/C(=N\Nc1ccccc1)C(=O)c1ccccc1	14	3	-2	x
CC(C)CN1CCN(Cc2cc(F)ccc2-n2cccn2)CC1CCO (centres undefined)	22*	-11	-3	x
O=C(COC(=O)CCSc1ccc(Cl)cc1)NCc1ccc(Cl)cc1	11	-33	-25	9
CC1CC(C)CN(CC(=O)NCCc2ccc(S(N)(=O)=O)cc2)C1 (centres undefined)	6	-13	-7	x
Cc1ccc(C(=O)Nc2ccccc2N2CCN(C(=O)C(C)C)CC2)cc1	14	10	4	4
COc1ccc(CNC(=O)COC(=O)CCc2nc3ccccc3c(=O)[nH]2)cc1	4	-2	5	x
N#CC(C(=O)c1ccccc1)=C1SCCS1	x	2	1	x
CN1CCc2c1nc1ccccc1c2N=C1CCCN1Cc1ccccc1	22*	-46	-16	22*
Cc1ccn2c(Nc3ccccc3C)c(-c3cccnc3)nc2c1	0	61*	53*	x
CCN(CC)S(=O)(=O)c1cccc(NC(=O)COc2ccc(C#N)cc2OC)c1	17	-37	-14	2
CCOC(=O)N(NC(=O)C(O)(c1ccccc1)c1ccccc1)c1ccccc1	46*	-28	1	20*
CN1CCC(Oc2ccc(Sc3ccccc3)cc2)CC1	7	-17	8	8
COCCCn1c(=N)c(C(=O)NC2CCCCC2)cc2c(=O)n3ccccc3nc21	15	-11	14	20*
Cn1cnnc1SCC(=O)Nc1ccc(Cl)cn1	-12	74*	71*	x
Nc1nc(N)c2c(n1)CCCC2	x	2	-22	x
SMILES	NPY Y1 blocker	NPY1 pot ag	NPY2 pot ag	NPY-Y2 antag
Cc1ccc(N/N=C(\C#N)C(=O)c2ccsc2)cc1	x	8	-1	x
CCCCCC(=O)Nc1ccccc1N1CCOCC1	-3	3	-2	0
Cc1ccccc1OCC(O)CN (centres undefined)	-16	80*	44*	3
O=C(c1ccc(CSc2nc3ccncc3[nH]2)cc1)N1CCN(c2cccc(Cl)c2)CC1	1	50*	36*	-1
C=CCc1ccccc1OCC(O)CN1CCN(c2ccccc2OC)CC1 (centres undefined)	-15	112*	102*	4
O=C(NCCN1CCN(c2ccccc2)CC1)C1CCN(S(=O)(=O)N2CCOCC2)CC1	-2	32*	-8	-1
CC(C)(C)NCC(O)COc1ccccc1C(C)(C)C (centres undefined)	-12	108*	99*	4
CSc1nc(Cl)c(Cc2ccc(OC(C)C)cc2)c(N(C)C)n1	49*	-29	-7	30*
Cc1nc(N2CCOCC2)sc1C=O	-1	-9	-7	x
CC(C)(C)NCC(O)COc1cccc2c1C[C@H](O)[C@H](O)C2 (some centres undefined)	-10	118*	102*	2
Cc1cc(C)cc(N2C(=O)CSC2c2ccccn2)c1 (centres undefined)	-3	-2	-10	x
CCOC(=O)c1c(NC(=O)CN(CC)CC)sc2c1CCC2	4	-4	3	-1
